Data set [1] can be described thus: folding enthalpy; higher = less favourable; fluorescence melt of hairpins on a sequencing array, two-state fit. The following applies: sodium 0.088 M. The gist of the method:
(§1)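 Melting temperature and folding enthalpy were derived from bootstrapped two-state fits. The fitted temperatures were raised by 9.35 °C to agree with UV melts, and four replicates were combined by inverse variance. The underlying data were Cy3 fluorescence images of library hairpins, with annealed Cy3 and quencher oligos, on a sequenced MiSeq flow cell in 50 mM Na-HEPES pH 8.0, 25 mM NaCl, taken in 2.5 °C steps up to 60 °C, normalised to pre-quench Cy3 and to control constructs.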

Data set [2] is described as follows: melting temperature; fluorescence melt of hairpins on a sequencing array, two-state fit, raised by 9.35 °C to match UV melts. Particulars: sodium 0.088 M. The gist of the method: as §1

With GGAGCTCCGAAAGGATCC (((..(((....)))))), the folding enthalpy in data set [1] is -10.9 kcal/mol. Further, the Tm in data set [2] was determined as 30.5 °C.

Turning to GGAGCTGGAAACAGCTTC (.(((((....))))).), the folding enthalpy in data set [1] was -26.4 kcal/mol. Also, the Tm in data set [2] came to 53.1 °C.

Consider GGAGGAACGAAAGTTTCC (((..(((....)))))), for which, in data set [1], the folding enthalpy is -16.2 kcal/mol. In data set [2], the Tm was 30.4 °C.

For GGAGGACGAAAGTCGTCC (((.(((....))).))), the folding enthalpy in data set [1] was -28.9 kcal/mol. For the same sequence, the Tm in data set [2] was 59.4 °C.

Take GGAGGAGGAAACCCCTCC (((((.(....).))))): the folding enthalpy in data set [1] was -26.7 kcal/mol. Also, the Tm in data set [2] worked out at 48.1 °C.

Consider GGAGGAGGAAACTCCTCC (((((((....))))))), for which the folding enthalpy in data set [1] was -40.3 kcal/mol. Besides, the Tm in data set [2] turned out to be 65.9 °C.

Turning to GGAGGAGGAAACTCTTCC (((.(((....))).))), the folding enthalpy in data set [1] is -29.1 kcal/mol. Besides, in data set [2], the Tm was 42.2 °C.

As for GGAGGATCGAAAGATTCC (((..(((....)))))), in data set [1], the folding enthalpy is -19.1 kcal/mol. Also, the Tm in data set [2] stood at 28.4 °C.

As to GGAGGCCGAAAGGCTCC (((.(((....)))))), the folding enthalpy in data set [1] was -21.1 kcal/mol. For the same sequence, the Tm in data set [2] stood at 57.2 °C.

Regarding GGAGGCGAAAGCCACTCC ((((((....)))..))), in data set [1], the folding enthalpy was -12.1 kcal/mol. Also, the Tm in data set [2] is 42.6 °C.

For the sequence GGAGGCGAAAGCCATTCC ((((((....)))..))), the folding enthalpy in data set [1] is -7.5 kcal/mol. Moreover, the Tm in data set [2] was determined as 34.7 °C.

Take GGAGGCGAAAGCCCCTCC ((((((....)))..))): the folding enthalpy in data set [1] is -12.6 kcal/mol. Besides, the Tm in data set [2] is 59.1 °C.

For the sequence GGAGGCGAAAGCCGTTCC ((((((....)))..))), the folding enthalpy in data set [1] is -8.29 kcal/mol. The Tm in data set [2] was 41.6 °C.

With GGAGGCGAAAGCCTATCC ((((((....)))..))), the folding enthalpy in data set [1] was -9.28 kcal/mol. Further, the Tm in data set [2] is 40.8 °C.

Turning to GGAGGCTCGAAAGAGTCC (((..(((....)))))), the folding enthalpy in data set [1] is -14.4 kcal/mol. In data set [2], the Tm was determined as 35.8 °C.

On to GGAGGGGGAAACCCCCCC ((.((((....)))).)), for which the folding enthalpy in data set [1] is -14.9 kcal/mol. For the same sequence, the Tm in data set [2] worked out at 50.9 °C.

For the sequence GGAGGGGGAAACCTCTCC ((((.((....)).)))), the folding enthalpy in data set [1] is -35.8 kcal/mol. Moreover, the Tm in data set [2] stood at 51.3 °C.

For GGAGGTCCGAAAGGATCC (((..(((....)))))), the folding enthalpy in data set [1] is -12 kcal/mol. In addition, the Tm in data set [2] was found to be 38.3 °C.

As for GGAGGTGCGAAAGCATCC (((..(((....)))))), the folding enthalpy in data set [1] is -11.6 kcal/mol. Also, in data set [2], the Tm was determined as 39.3 °C.

Consider GGAGTACCGAAAGGTTCC (((..(((....)))))), for which, in data set [1], the folding enthalpy was -15 kcal/mol. Also, the Tm in data set [2] was 36.3 °C.

GGAGTACGAAAGTAATCC (((.(((....))).))): in data set [1], the folding enthalpy is -31 kcal/mol. For the same sequence, the Tm in data set [2] is 51.4 °C.

Turning to GGAGTAGCGAAAGCTTCC (((..(((....)))))), the folding enthalpy in data set [1] was -16.1 kcal/mol. Further, in data set [2], the Tm was determined as 38.2 °C.

GGAGTAGGAAACTATTCC (((.(((....))).))): the folding enthalpy in data set [1] was -21.4 kcal/mol. In addition, the Tm in data set [2] came to 37.5 °C.

As to GGAGTAGGAAACTGCTTC (.((.((....)).)).), the folding enthalpy in data set [1] is -32.7 kcal/mol. In data set [2], the Tm is 41.4 °C.

In the case of GGAGTCACGAAAGTGTCC (((..(((....)))))), the folding enthalpy in data set [1] is -13.7 kcal/mol. Further, in data set [2], the Tm was determined as 32.1 °C.

In the case of GGAGTCGAAAGACAGTCC ((((((....)))..))), the folding enthalpy in data set [1] was -14.3 kcal/mol. Moreover, in data set [2], the Tm stood at 31.5 °C.

On to GGAGTCGAAAGACCATCC ((((((....)))..))), for which the folding enthalpy in data set [1] was -11.2 kcal/mol. Further, in data set [2], the Tm amounted to 29.5 °C.

Turning to GGAGTCGAAAGACCGTCC ((((((....)))..))), the folding enthalpy in data set [1] was -12.7 kcal/mol. Also, in data set [2], the Tm amounted to 32.2 °C.

With GGAGTCGAAAGACGCTCC ((((((....)))..))), the folding enthalpy in data set [1] was -12.6 kcal/mol. Besides, the Tm in data set [2] is 42.3 °C.

Turning to GGAGTCGAAAGACGTTCC ((((((....)))..))), the folding enthalpy in data set [1] is -11.3 kcal/mol. Also, in data set [2], the Tm was found to be 37.6 °C.

(Values after the array DNA melting data of Ke et al. (doi:10.1101/2024.01.08.574731).)
